Results: ChEMBL document CHEMBL4382192, “Discovery of a potent dual ALK and EGFR T790M inhibitor” (Eur J Med Chem, 2017)

How the values were obtained:
[1] = target: Serine/threonine-protein kinase 38-like (Homo sapiens) (UniProt Q9Y2H1); assay: Binding affinity to wild-type human partial length NDR2 (N34 to E447 residues) expressed in bacterial expression system assessed as residual binding level at 1 uM by Kinomescan method relative to control
[2] = Drug uptake in mouse lung at 2 mg/kg, iv after 8 hrs; assay type: ADME, organism-based; conditions: read-out: Drug uptake
[3] = target: Rhodopsin kinase GRK1 (Homo sapiens) (UniProt Q15835); assay: Binding affinity to wild-type human full length GRK1 (M1 to S563 residues) expressed in mammalian expression system assessed as residual binding level at 1 uM by Kinomescan method relative to control
Method in brief: (§1)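 Single-point kinome-wide KINOMEscan binding panel, test compound at 1 μM, run by the provider's standard protocol.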

[4] = target: Homeodomain-interacting protein kinase 3 (Homo sapiens) (UniProt Q9H422); assay: Binding affinity to wild-type human partial length HIPK3 (M153 to N562 residues) expressed in mammalian expression system assessed as residual binding level at 1 uM by Kinomescan method relative to control
[5] = target: Serine/threonine-protein kinase Nek5 (Homo sapiens) (UniProt Q6P3R8); assay: Binding affinity to wild-type human partial length NEK5 (M1 to M279 residues) expressed in bacterial expression system assessed as residual binding level at 1 uM by Kinomescan method relative to control
Sequence of Serine/threonine-protein kinase Nek5 (Homo sapiens) (Q6P3R8 whole entry, the tested form may be a part): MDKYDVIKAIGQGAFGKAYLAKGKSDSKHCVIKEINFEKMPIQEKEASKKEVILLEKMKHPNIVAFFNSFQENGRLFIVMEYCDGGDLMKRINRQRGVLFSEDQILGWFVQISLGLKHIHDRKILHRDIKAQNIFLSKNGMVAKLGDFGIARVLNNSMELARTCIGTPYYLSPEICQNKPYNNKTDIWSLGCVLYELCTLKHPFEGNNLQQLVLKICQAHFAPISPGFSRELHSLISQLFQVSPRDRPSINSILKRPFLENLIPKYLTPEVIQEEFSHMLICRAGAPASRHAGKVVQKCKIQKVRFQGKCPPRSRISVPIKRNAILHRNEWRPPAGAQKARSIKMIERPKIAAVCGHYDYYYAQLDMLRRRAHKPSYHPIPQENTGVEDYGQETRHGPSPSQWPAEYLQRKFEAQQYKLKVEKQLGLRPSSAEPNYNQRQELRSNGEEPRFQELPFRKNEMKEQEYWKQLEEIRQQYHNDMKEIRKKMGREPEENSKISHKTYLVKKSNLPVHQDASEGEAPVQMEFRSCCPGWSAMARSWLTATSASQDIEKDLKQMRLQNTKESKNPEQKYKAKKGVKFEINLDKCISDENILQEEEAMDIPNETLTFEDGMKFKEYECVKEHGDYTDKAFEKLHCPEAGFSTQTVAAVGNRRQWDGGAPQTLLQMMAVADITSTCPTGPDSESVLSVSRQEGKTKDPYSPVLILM

[6] = target: Serine/threonine-protein kinase D2 (Homo sapiens) (UniProt Q9BZL6); assay: Binding affinity to wild-type human partial length PRKD2 (A519 to E838 residues) expressed in bacterial expression system assessed as residual binding level at 1 uM by Kinomescan method relative to control
Sequence of Serine/threonine-protein kinase D2 (Homo sapiens) (Q9BZL6 whole entry, the tested form may be a part): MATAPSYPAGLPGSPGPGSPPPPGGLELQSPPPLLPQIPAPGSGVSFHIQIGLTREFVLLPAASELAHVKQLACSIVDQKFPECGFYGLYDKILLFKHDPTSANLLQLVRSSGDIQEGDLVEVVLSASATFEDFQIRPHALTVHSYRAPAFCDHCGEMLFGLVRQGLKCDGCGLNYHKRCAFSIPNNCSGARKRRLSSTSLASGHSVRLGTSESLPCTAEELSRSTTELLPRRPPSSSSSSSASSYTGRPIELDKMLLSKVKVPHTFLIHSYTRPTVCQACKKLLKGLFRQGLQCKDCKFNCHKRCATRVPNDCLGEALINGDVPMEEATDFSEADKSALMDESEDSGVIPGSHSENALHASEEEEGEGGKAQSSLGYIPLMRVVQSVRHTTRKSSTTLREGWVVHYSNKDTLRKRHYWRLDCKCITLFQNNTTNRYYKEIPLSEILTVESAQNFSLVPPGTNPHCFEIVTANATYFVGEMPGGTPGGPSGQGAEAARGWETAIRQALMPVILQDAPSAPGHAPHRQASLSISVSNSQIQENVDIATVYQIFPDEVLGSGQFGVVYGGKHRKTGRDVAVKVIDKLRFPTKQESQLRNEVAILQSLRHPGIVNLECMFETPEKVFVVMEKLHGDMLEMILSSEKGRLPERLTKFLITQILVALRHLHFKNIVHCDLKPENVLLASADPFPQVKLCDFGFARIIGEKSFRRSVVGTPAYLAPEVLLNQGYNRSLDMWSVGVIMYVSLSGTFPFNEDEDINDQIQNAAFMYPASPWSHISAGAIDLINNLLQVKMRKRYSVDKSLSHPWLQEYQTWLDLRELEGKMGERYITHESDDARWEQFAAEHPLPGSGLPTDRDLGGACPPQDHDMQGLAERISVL

[7] = target: Tyrosine-protein kinase JAK1 (Homo sapiens) (UniProt P23458); assay: Binding affinity to wild-type human partial length JAK1 JH2 pseudokinase domain (R537 to D855 residues) expressed in mammalian expression system assessed as residual binding level at 1 uM by Kinomescan method relative to control
Sequence of Tyrosine-protein kinase JAK1 (Homo sapiens) (P23458 whole entry, the tested form may be a part): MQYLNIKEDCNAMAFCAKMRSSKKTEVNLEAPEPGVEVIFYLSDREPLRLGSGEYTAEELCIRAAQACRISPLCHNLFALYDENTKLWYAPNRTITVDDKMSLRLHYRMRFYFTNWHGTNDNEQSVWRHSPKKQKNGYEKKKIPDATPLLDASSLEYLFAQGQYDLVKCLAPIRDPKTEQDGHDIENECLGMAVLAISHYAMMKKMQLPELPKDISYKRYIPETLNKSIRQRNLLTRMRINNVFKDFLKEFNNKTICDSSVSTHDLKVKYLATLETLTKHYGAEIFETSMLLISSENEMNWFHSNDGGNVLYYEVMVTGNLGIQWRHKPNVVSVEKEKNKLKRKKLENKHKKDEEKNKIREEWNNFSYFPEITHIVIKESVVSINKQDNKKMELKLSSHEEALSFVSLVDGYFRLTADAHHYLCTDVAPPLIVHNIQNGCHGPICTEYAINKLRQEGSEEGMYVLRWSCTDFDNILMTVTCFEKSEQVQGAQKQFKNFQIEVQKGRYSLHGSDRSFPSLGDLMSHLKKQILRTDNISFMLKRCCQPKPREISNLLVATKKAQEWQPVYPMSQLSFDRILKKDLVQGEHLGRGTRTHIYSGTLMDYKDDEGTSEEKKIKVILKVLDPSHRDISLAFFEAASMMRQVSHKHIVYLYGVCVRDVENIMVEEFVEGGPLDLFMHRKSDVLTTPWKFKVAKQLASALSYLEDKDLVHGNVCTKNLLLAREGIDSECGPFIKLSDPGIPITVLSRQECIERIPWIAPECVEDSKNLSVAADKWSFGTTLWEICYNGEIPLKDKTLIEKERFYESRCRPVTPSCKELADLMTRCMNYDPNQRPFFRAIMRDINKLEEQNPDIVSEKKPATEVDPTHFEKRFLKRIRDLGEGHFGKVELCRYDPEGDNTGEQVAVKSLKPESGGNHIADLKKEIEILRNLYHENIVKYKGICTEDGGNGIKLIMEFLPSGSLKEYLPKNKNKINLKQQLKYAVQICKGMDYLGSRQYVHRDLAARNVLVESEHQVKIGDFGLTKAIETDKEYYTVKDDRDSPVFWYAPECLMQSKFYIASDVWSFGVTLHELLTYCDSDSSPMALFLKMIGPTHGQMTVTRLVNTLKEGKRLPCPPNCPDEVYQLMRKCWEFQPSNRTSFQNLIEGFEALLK

[8] = target: cAMP-dependent protein kinase catalytic subunit PRKX (Homo sapiens) (UniProt P51817); assay: Binding affinity to wild-type human partial length PRKX (M1 to F358 residues) expressed in bacterial expression system assessed as residual binding level at 1 uM by Kinomescan method relative to control
Sequence of cAMP-dependent protein kinase catalytic subunit PRKX (Homo sapiens) (P51817 whole entry, the tested form may be a part): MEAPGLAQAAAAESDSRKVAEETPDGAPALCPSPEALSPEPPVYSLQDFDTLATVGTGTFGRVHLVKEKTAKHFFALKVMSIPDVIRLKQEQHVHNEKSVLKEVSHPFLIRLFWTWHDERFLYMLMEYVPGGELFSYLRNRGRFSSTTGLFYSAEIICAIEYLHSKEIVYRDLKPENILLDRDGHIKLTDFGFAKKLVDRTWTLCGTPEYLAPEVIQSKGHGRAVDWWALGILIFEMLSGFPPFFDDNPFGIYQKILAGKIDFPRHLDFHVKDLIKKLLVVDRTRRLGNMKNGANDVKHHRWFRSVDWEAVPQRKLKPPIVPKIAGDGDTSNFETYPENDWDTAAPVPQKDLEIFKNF

[9] = target: Serine/threonine-protein kinase ICK (Homo sapiens) (UniProt Q9UPZ9); assay: Binding affinity to wild-type human partial length ICK (M1 to P314 residues) expressed in mammalian expression system assessed as residual binding level at 1 uM by Kinomescan method relative to control
Sequence of Serine/threonine-protein kinase ICK (Homo sapiens) (Q9UPZ9 whole entry, the tested form may be a part): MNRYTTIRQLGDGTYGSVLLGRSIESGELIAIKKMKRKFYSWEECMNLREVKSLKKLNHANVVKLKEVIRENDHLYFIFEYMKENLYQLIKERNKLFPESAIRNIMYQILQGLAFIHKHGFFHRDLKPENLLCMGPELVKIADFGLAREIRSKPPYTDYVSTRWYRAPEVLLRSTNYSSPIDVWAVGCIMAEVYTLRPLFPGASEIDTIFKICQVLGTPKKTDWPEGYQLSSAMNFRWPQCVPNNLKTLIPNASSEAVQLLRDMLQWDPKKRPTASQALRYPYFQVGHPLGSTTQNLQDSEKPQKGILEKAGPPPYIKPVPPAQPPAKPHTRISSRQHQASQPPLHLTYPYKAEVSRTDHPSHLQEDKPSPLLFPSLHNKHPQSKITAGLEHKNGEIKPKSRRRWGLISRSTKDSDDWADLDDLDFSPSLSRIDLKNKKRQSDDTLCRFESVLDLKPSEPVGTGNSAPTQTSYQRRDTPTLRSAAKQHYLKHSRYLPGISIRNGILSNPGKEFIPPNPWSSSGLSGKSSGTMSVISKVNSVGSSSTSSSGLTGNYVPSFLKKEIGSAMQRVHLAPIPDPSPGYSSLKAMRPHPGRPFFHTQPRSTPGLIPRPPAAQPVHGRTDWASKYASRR

[10] = target: Mitogen-activated protein kinase 4 (Homo sapiens) (UniProt P31152); assay: Binding affinity to wild-type human partial length ERK4 (M1 to L365 residues) expressed in bacterial expression system assessed as residual binding level at 1 uM by Kinomescan method relative to control
[11] = target: Cyclin-dependent kinase 5 (Homo sapiens) (UniProt Q00535); assay: Binding affinity to wild-type human full length CDK5 (M1 to P292 residues) expressed in bacterial expression system assessed as residual binding level at 1 uM by Kinomescan method relative to control
Sequence of Cyclin-dependent kinase 5 (Homo sapiens) (Q00535 whole entry, looked up, the tested form may be a part): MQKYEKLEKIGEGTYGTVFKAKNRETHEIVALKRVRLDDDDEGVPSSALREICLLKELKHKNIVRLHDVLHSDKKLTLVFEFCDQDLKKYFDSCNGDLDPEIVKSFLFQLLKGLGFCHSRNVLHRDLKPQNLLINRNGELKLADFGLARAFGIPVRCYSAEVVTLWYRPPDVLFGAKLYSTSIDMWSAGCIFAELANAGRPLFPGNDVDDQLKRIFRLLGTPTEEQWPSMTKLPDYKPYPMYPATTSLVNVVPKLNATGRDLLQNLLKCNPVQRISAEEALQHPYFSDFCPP

[12] = target: Serine/threonine-protein kinase MRCK gamma (Homo sapiens) (UniProt Q6DT37); assay: Binding affinity to wild-type human partial length DMPK2 (S46 to S408 residues) expressed in bacterial expression system assessed as residual binding level at 1 uM by Kinomescan method relative to control
[13] = system: Phosphatidylinositol 4,5-bisphosphate 3-kinase catalytic subunit alpha isoform (Homo sapiens), P42336 [H1047Y]; assay: Binding affinity to human partial length PIK3CA H1047Y mutant (R108 to N1068 residues) expressed in mammalian expression system assessed as residual binding level at 1 uM by Kinomescan method relative to control
[14] = target: Phosphatidylinositol 4-phosphate 3-kinase C2 domain-containing subunit beta (Homo sapiens) (UniProt O00750); assay: Binding affinity to wild-type human partial length PIK3C2B (M1 to L1634 residues) expressed in mammalian expression system assessed as residual binding level at 1 uM by Kinomescan method relative to control
[15] = target: Ephrin type-B receptor 3 (Homo sapiens) (UniProt P54753); assay: Binding affinity to wild-type human partial length EPHB3 (Q599 to T928 residues) expressed in bacterial expression system assessed as residual binding level at 1 uM by Kinomescan method relative to control
[16] = target: LIM domain kinase 1 (Homo sapiens) (UniProt P53667); assay: Binding affinity to wild-type human full length LIMK1 (M1 to D647 residues) expressed in bacterial expression system assessed as residual binding level at 1 uM by Kinomescan method relative to control; method in brief: as §1
[17] = target: Cyclin-dependent kinase 14 (Homo sapiens) (UniProt O94921); assay: Binding affinity to wild-type human full length PFTK1 (M1 to H451 residues) expressed in bacterial expression system assessed as residual binding level at 1 uM by Kinomescan method relative to control; method in brief: as §1
Sequence of Cyclin-dependent kinase 14 (Homo sapiens) (O94921 whole entry, the tested form may be a part): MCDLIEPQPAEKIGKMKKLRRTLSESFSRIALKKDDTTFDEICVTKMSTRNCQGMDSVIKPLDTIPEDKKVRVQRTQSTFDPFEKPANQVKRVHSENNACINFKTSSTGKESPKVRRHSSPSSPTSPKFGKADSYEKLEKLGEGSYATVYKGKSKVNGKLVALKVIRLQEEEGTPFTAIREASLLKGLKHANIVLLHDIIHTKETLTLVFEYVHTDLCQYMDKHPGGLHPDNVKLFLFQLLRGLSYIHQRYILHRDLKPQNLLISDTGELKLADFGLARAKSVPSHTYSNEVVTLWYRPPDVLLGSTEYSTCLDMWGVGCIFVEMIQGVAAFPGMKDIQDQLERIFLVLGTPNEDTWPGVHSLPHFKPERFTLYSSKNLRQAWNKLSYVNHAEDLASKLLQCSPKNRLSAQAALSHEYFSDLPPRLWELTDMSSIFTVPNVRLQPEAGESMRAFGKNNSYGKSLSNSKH

Sequence of Serine/threonine-protein kinase 38-like (Homo sapiens) (Q9Y2H1 2-464 limits assumed): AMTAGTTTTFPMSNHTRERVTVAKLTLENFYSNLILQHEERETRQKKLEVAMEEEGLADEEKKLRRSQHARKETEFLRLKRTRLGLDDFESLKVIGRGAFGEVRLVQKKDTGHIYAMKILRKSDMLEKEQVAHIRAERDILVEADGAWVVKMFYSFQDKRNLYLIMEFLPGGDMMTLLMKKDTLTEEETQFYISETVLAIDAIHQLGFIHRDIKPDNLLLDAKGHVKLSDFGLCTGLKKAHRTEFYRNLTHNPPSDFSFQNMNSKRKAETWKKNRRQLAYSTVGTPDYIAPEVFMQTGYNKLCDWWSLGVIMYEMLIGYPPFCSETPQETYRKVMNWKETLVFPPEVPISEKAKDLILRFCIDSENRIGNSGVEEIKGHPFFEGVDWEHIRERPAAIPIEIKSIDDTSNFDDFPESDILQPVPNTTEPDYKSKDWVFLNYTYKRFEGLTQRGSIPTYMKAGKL

Q: What does the source list for `C=CC(=O)Nc1cc(Nc2ncc(Cl)c(Nc3ccccc3S(=O)(=O)C(C)C)n2)c(OC)cc1N(C)CCN(C)C`?
A: Activity [1]: 54%; concentration at 8 h [2]: 110 nM; Activity [3]: 28%; Activity [4]: 87%; Activity [5]: 80%; Activity [6]: 3.1%; Activity [7]: 63%; Activity [8]: 100%; Activity [9]: 65%; Activity [10]: 82%; Activity [11]: 85%; Activity [12]: 91%; Activity [13]: 100%; Activity [14]: 69%; Activity [15]: 63%; Activity [16]: 87%; Activity [17]: 83%
